Source: ChEMBL document CHEMBL1124663, “Design, synthesis, antineoplastic activity, and chemical properties of bis(carbamate) derivatives of 4,5-bis(hydroxymethyl)imidazole” (J Med Chem, 1989)

Experiments:
Mus musculus [1] = assay: Toxicity day evaluation was carried out on day 5 for animal dosed with 12.5 mg/kg compound; 6/6; format: organism-based; design: dose 12.5 mg/kg; conditions: in vivo
Mus musculus [2] = assay: Ability of 50 mg/kg of compound to kill tumor cells in mice is expressed as the log of the tumor cell population at the onset of treatment minus the log of the tumor cell population at the end of treatment.; format: functional
Mus musculus [3] = assay: Body Weight Difference (BWD) of test animals administered with 400 mg/kg compound is determined on day 5 for P388 tumor cells; format: functional
How it was run: (§1)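 P388 leukaemia: about 10^6 cells in ascitic fluid inoculated ip on day 0 (CD2F1 mice). Compound given ip in normal saline as a freshly prepared solution or suspension, once daily on days 1–5. Treated-minus-control body weight difference in g, taken as day 5 minus day 1 weight. Groups of six.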

Mus musculus [4] = assay: Toxicity day evaluation was carried out on day 5 for animal dosed with 400 mg/kg compound; 3/6; format: organism-based; design: dose 400 mg/kg; conditions: in vivo
Mus musculus [5] = assay: Toxicity day evaluation was carried out on day 5 for animal dosed with 50 mg/kg compound; 6/6; format: organism-based; design: dose 50 mg/kg; conditions: in vivo
Mus musculus [6] = assay: Toxicity day evaluation was carried out on day 5 for animal dosed with 100 mg/kg compound; 6/6; format: organism-based; design: dose 100 mg/kg; conditions: in vivo
Mus musculus [7] = assay: Ability of 100 mg/kg of compound to kill tumor cells in mice is expressed as the log of the tumor cell population at the onset of treatment minus the log of the tumor cell population at the end of treatment.; format: functional
Mus musculus [8] = assay: The percent of the median survival time of test mice compared to control mice is determined for mice administered with 12.5 mg/kg compound.; format: functional
Mus musculus [9] = assay: Body Weight Difference (BWD) of test animals administered with 12.5 mg/kg compound is determined on day 5 for P388 tumor cells; format: functional; how it was run: as §1
Mus musculus [10] = assay: Body Weight Difference (BWD) of test animals administered with 100 mg/kg compound is determined on day 5 for P388 tumor cells; format: functional; how it was run: as §1
Mus musculus [11] = assay: Ability of 200 mg/kg of compound to kill tumor cells in mice is expressed as the log of the tumor cell population at the onset of treatment minus the log of the tumor cell population at the end of treatment.; format: functional
Mus musculus [12] = assay: The percent of the median survival time of test mice compared to control mice is determined for mice administered with 50 mg/kg compound.; format: functional
Mus musculus [13] = assay: Toxicity day evaluation was carried out on day 5 for animal dosed with 25 mg/kg compound; 6/6; format: organism-based; design: dose 25 mg/kg; conditions: in vivo
Mus musculus [14] = assay: Body Weight Difference (BWD) of test animals administered with 200 mg/kg compound is determined on day 5 for P388 tumor cells; format: functional; how it was run: as §1
Mus musculus [15] = assay: Body Weight Difference (BWD) of test animals administered with 25 mg/kg compound is determined on day 5 for P388 tumor cells; format: functional; how it was run: as §1
Mus musculus [16] = assay: Toxicity day evaluation was carried out on day 5 for animal dosed with 200 mg/kg compound; 6/6; format: organism-based; design: dose 200 mg/kg; conditions: in vivo
Mus musculus [17] = assay: Body Weight Difference (BWD) of test animals administered with 50 mg/kg compound is determined on day 5 for P388 tumor cells; format: functional; how it was run: as §1
Mus musculus [18] = assay: The percent of the median survival time of test mice compared to control mice is determined for mice administered with 400 mg/kg compound; format: functional
Mus musculus [19] = assay: The percent of the median survival time of test mice compared to control mice is determined for mice administered with 100 mg/kg compound; format: functional
Mus musculus [20] = assay: The percent of the median survival time of test mice compared to control mice is determined for mice administered with 200 mg/kg compound; format: functional
Mus musculus [21] = assay: Toxicity day evaluation was carried out on day 5 for animal dosed with 400 mg/kg compound; 6/6; format: organism-based; design: dose 400 mg/kg; conditions: in vivo
Mus musculus [22] = assay: Ability of 12.5 mg/kg of compound to kill tumor cells in mice is expressed as the log of the tumor cell population at the onset of treatment minus the log of the tumor cell population at the end of treatment.; format: functional
Mus musculus [23] = assay: Ability of 25 mg/kg of compound to kill tumor cells in mice is expressed as the log of the tumor cell population at the onset of treatment minus the log of the tumor cell population at the end of treatment.; format: functional
Mus musculus [24] = assay: The percent of the median survival time of test mice compared to control mice is determined for mice administered with 400 mg/kg compound.; format: functional
Mus musculus [25] = assay: Ability of 400 mg/kg of compound to kill tumor cells in mice is expressed as the log of the tumor cell population at the onset of treatment minus the log of the tumor cell population at the end of treatment; format: functional
Mus musculus [26] = assay: Ability of 200 mg/kg of compound to kill tumor cells in mice is expressed as the log of the tumor cell population at the onset of treatment minus the log of the tumor cell population at the end of treatment; format: functional

SMILES	Survivors / animals tested (Mus musculus [1])	KE (Mus musculus [2])	BWD (Mus musculus [3]) [g]	Survivors / animals tested (Mus musculus [5])	Survivors / animals tested (Mus musculus [6])	BWD (Mus musculus [9]) [g]	BWD (Mus musculus [10]) [g]	T/C (Mus musculus [12]) [%]	Survivors / animals tested (Mus musculus [13])	BWD (Mus musculus [14]) [g]	BWD (Mus musculus [15]) [g]	Survivors / animals tested (Mus musculus [16])	BWD (Mus musculus [17]) [g]	Survivors / animals tested (Mus musculus [21])	other results
CSc1nc(COC(=O)NC(C)C)c(COC(=O)NC(C)C)n1Cc1ccccc1	6	-0.42	-3.2	6	6	-0.2	-0.3	110	6	-2.2	-1.5	6	-0.5	–	Survivors / animals tested (Mus musculus [4]): 3; KE (Mus musculus [7]): -0.39; T/C (Mus musculus [8]): 98%; KE (Mus musculus [11]): -0.32
CC(C)NC(=O)OCc1ncn(-c2ccccc2)c1COC(=O)NC(C)C	6	–	-2.3	6	6	-0.4	0.6	97	6	0.2	-0.1	6	0.8	6	T/C (Mus musculus [18]): 90%; T/C (Mus musculus [19]): 91%; T/C (Mus musculus [20]): 90%
CSc1nc(COC(=O)NC(C)C)c(COC(=O)NC(C)C)n1C	6	-0.56	-3.4	6	6	2.6	-1.2	130	6	-1.8	0.4	6	0	6	KE (Mus musculus [22]): -1.4; KE (Mus musculus [23]): -0.91; T/C (Mus musculus [24]): 70%
CNC(=O)OCc1nc(SC)n(Cc2ccccc2)c1COC(=O)NC	–	–	-1.2	6	6	–	0.4	–	–	-0.4	–	6	0.9	6	KE (Mus musculus [25]): -0.71; KE (Mus musculus [26]): -0.44
